Assay results as given in ChEMBL document CHEMBL1770061, “Synthesis and antiproliferative activity of new cytotoxic azanaphthoquinone pyrrolo-annelated derivatives: Part II” (Bioorg Med Chem Lett, 2011).
Converted amounts (≈) assume the structure as drawn.

Tests used:
[1] = Antiproliferative activity against human KB/HeLa cells after 48 hrs by XTT assay; assay type: functional, cell-based
In short: (§1)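 Compounds were added from DMSO stocks as a 10-point half-log dilution series, with final DMSO adjusted to 0.3%. Cells were incubated for 45 h at 37 °C/5% CO2, then with 1 mg/ml XTT plus PMS for a further 3 h. Absorbance at 490 nm was read after 48 h total. Untreated cells were set as 0% and cell-free blanks as 100% inhibition. EC50 came from nonlinear regression of at least two independent assays.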

[2] = Antiproliferative activity against human RKOp27 cells after 48 hrs by XTT assay; assay type: functional, cell-based; settings: RKOp27, 48 h; in short: as §1
SK-OV-3 [3] = experiment: Antiproliferative activity against human SKOV3 cells assessed as growth inhibition at 3.16 ug/ml after 48 hrs by XTT assay; assay type: functional; settings: SK-OV-3, 48 h
In short: (§2)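 This is the same 48 h XTT assay: 10-point half-log series, 0.3% final DMSO, 3 h XTT/PMS, A490, with untreated cells as 0% and blanks as 100% inhibition. Inhibition at the highest tested concentration was scored as none (<30%) or moderate (≥30%).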

SF-268 [4] = experiment: Antiproliferative activity against human SF268 cells assessed as growth inhibition at 3.16 ug/ml after 48 hrs by XTT assay; assay type: functional; settings: SF-268, 48 h; in short: as §2
NCI-H460 [5] = experiment: Antiproliferative activity against human NCI-H460 cells assessed as growth inhibition at 3.16 ug/ml after 48 hrs by XTT assay; assay type: functional; settings: NCI-H460, 48 h; in short: as §2
[6] = Antiproliferative activity against human RKOp27IND cells assessed as growth inhibition at 3.16 ug/ml after 48 hrs by XTT assay; assay type: functional; in short: as §2
[7] = Antiproliferative activity against human KB/HeLa cells assessed as growth inhibition at 3.16 ug/ml after 48 hrs by XTT assay; assay type: functional; in short: as §2
[8] = Antiproliferative activity against human RKOp27 cells assessed as growth inhibition at 3.16 ug/ml after 48 hrs by XTT assay; assay type: functional; settings: RKOp27, 48 h; in short: as §2
NCI-H460 [9] = experiment: Antiproliferative activity against human NCI-H460 cells after 48 hrs by XTT assay; assay type: functional, cell-based; settings: NCI-H460, 48 h; in short: as §1
SK-OV-3 [10] = experiment: Antiproliferative activity against human SKOV3 cells after 48 hrs by XTT assay; assay type: functional, cell-based; settings: SK-OV-3, 48 h
In short: (§3)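 Compounds dissolved in DMSO were added as a 10-point half-log dilution series, with final DMSO adjusted to 0.3%. Cells were incubated 45 h at 37 °C/5% CO2, then XTT (1 mg/ml) plus PMS was added for 3 h more (48 h total). Absorbance was read at 490 nm. Untreated cells were set as 0% inhibition and cell-free blanks as 100%. EC50 was fitted by nonlinear regression from ≥2 independent assays and reported as mean ± SD.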

SF-268 [11] = experiment: Antiproliferative activity against human SF268 cells after 48 hrs by XTT assay; assay type: functional, cell-based; settings: SF-268, 48 h; in short: as §1
[12] = Antiproliferative activity against human RKOp27IND cells after 48 hrs by XTT assay; assay type: functional, cell-based; in short: as §3
[13] = Chemical stability of the compound in KH2PO4/Na2HPO4 buffer at pH 5.5 after 6 hrs by NMR spectroscopy; assay type: physicochemical; settings: pH 5.5, 6 h
In short: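 Compounds were exposed at 37 °C to a KH2PO4/Na2HPO4 buffer at pH 5.5, prepared according to the European Pharmacopoeia.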

Compound | EC50 [1] [µg/mL] | EC50 [2] [µg/mL] | inhibition at 3.16 µg/mL (SK-OV-3 [3]) [%] | inhibition at 3.16 µg/mL (SF-268 [4]) [%] | inhibition at 3.16 µg/mL (NCI-H460 [5]) [%] | inhibition at 3.16 µg/mL [6] [%] | inhibition at 3.16 µg/mL [7] [%] | inhibition at 3.16 µg/mL [8] [%] | EC50 (NCI-H460 [9]) [µg/mL] | EC50 (SK-OV-3 [10]) [µg/mL] | EC50 (SF-268 [11]) [µg/mL] | EC50 [12] [µg/mL] | Stability [13]
CN(C)CCc1cn(CCO)c2c1C(=O)c1ccncc1C2=O | > 3.16 | > 3.16 | < 30 | < 30 | < 30 | < 30 | – | – | – | – | – | – | –
CN(C)CCc1cn(CCN(C)C)c2c1C(=O)c1ccncc1C2=O | – | – | < 30 | < 30 | < 30 | < 30 | < 30 | < 30 | – | – | – | – | –
O=C1c2ccncc2C(=O)c2c1ccn2CCCC(O)CN1CC1 (stereo not given) | > 3.16 | > 3.16 | < 30 | < 30 | – | < 30 | – | – | > 3.16 | – | – | – | –
CNCCn1cc(CCN(C)C)c2c1C(=O)c1cnccc1C2=O | > 3.16 | > 3.16 | – | – | – | – | – | – | > 3.16 | > 3.16 | > 3.16 | > 3.16 | –
O=C1c2c(O)ccc(O)c2C(=O)c2c(NCCNCCO)ccc(NCCNCCO)c21 [MITOXANTRONE] | 0.355 (≈ 0.799 µM) | 0.0865 (≈ 0.195 µM) | – | – | – | – | – | – | 0.122 (≈ 0.275 µM) | 0.121 (≈ 0.272 µM) | 0.315 (≈ 0.709 µM) | 0.763 (≈ 1.72 µM) | –
O=C1c2ccncc2C(=O)c2c1ccn2CCCCCCCN1CC1 | > 3.16 | 1.19 (≈ 3.54 µM) | – | – | – | – | – | – | > 3.16 | > 3.16 | > 3.16 | > 3.16 | –
O=C1c2ccncc2C(=O)c2c1ccn2CCCCN1CC1 | 0.549 (≈ 1.86 µM) | 0.299 (≈ 1.01 µM) | – | – | – | – | – | – | 0.727 (≈ 2.46 µM) | 2.19 (≈ 7.4 µM) | 1.89 (≈ 6.41 µM) | 2.23 (≈ 7.55 µM) | –
O=C1c2ccncc2C(=O)c2c1ccn2CC1CO1 (stereo not given) | 0.062 (≈ 0.244 µM) | 0.026 (≈ 0.102 µM) | – | – | – | – | – | – | 0.062 (≈ 0.244 µM) | 0.265 (≈ 1.04 µM) | 0.2 (≈ 0.787 µM) | 1.3 (≈ 5.11 µM) | Stable
CN(C)CCc1cn(CCN2CC2)c2c1C(=O)c1ccncc1C2=O | 0.972 (≈ 2.87 µM) | 0.784 (≈ 2.32 µM) | – | – | – | – | – | – | > 3.16 | 2.74 (≈ 8.09 µM) | 2.41 (≈ 7.12 µM) | 2.36 (≈ 6.99 µM) | –
CN(C)CCc1c[nH]c2c1C(=O)c1ccncc1C2=O | – | – | < 30 | < 30 | < 30 | < 30 | < 30 | < 30 | – | – | – | – | –
O=C1c2ccncc2C(=O)c2c1ccn2CCCCCCC1CO1 (stereo not given) | – | – | < 30 | < 30 | < 30 | < 30 | < 30 | < 30 | – | – | – | – | Stable
O=C1c2ccncc2C(=O)c2c1ccn2CCN1CC1 | > 3.16 | > 3.16 | < 30 | – | – | – | – | – | > 3.16 | – | > 3.16 | > 3.16 | –
CN(C)CCc1cn(CCCCOS(C)(=O)=O)c2c1C(=O)c1ccncc1C2=O | – | – | – | – | – | – | – | – | – | – | – | – | Unstable
O=C1c2ccncc2C(=O)c2c1ccn2CC(O)CN1CC1 (stereo not given) | 0.747 (≈ 2.51 µM) | 0.899 (≈ 3.02 µM) | – | – | – | – | – | – | 2.21 (≈ 7.44 µM) | > 3.16 | > 3.16 | > 3.16 | –
CS(=O)(=O)OCCCCn1ccc2c1C(=O)c1cnccc1C2=O | > 3.16 | > 3.16 | < 30 | – | – | < 30 | – | – | > 3.16 | – | > 3.16 | – | –
O=C1c2ccncc2C(=O)c2c1ccn2CCCC1CO1 (stereo not given) | > 3.16 | > 3.16 | < 30 | ≥ 30 | – | < 30 | – | – | > 3.16 | – | – | – | Stable
CN(C)CCc1cn(CCCCCCCO)c2c1C(=O)c1ccncc1C2=O | – | – | < 30 | < 30 | < 30 | < 30 | < 30 | < 30 | – | – | – | – | –
CN(C)CCCc1c[nH]c2c1C(=O)c1ccncc1C2=O | – | – | < 30 | < 30 | – | < 30 | < 30 | < 30 | – | – | – | – | –
CS(=O)(=O)OCCn1ccc2c1C(=O)c1cnccc1C2=O | – | – | < 30 | < 30 | – | ≥ 30 | < 30 | < 30 | > 3.16 | – | – | – | –
CN(C)CCCn1cc(CCN(C)C)c2c1C(=O)c1cnccc1C2=O | > 3.16 | > 3.16 | – | – | – | – | – | – | > 3.16 | > 3.16 | > 3.16 | > 3.16 | –
CN(C)CCc1cn(CCNCCO)c2c1C(=O)c1ccncc1C2=O | > 3.16 | > 3.16 | < 30 | – | < 30 | < 30 | – | – | – | – | > 3.16 | – | –
CN(C)CCc1cn(CCCCCCCN2CC2)c2c1C(=O)c1ccncc1C2=O | > 3.16 | > 3.16 | – | < 30 | – | < 30 | – | – | > 3.16 | > 3.16 | – | – | –
CN(C)CCc1cn(CCCCN2CC2)c2c1C(=O)c1ccncc1C2=O | 0.512 (≈ 1.4 µM) | 0.205 (≈ 0.559 µM) | – | – | – | – | – | – | 0.722 (≈ 1.97 µM) | 1.51 (≈ 4.12 µM) | 1.39 (≈ 3.8 µM) | 1.35 (≈ 3.68 µM) | –
CN(C)CCc1cn(CCCCO)c2c1C(=O)c1ccncc1C2=O | – | – | < 30 | < 30 | < 30 | < 30 | < 30 | < 30 | – | – | – | – | –
O=C1c2ccncc2C(=O)c2c1ccn2CCCCCCC(O)CN1CC1 (stereo not given) | > 3.16 | > 3.16 | < 30 | < 30 | – | < 30 | – | – | > 3.16 | – | – | – | –
CN(C)CCCc1cn(CCCN(C)C)c2c1C(=O)c1ccncc1C2=O | – | > 3.16 | < 30 | < 30 | – | < 30 | < 30 | – | > 3.16 | – | – | – | –
CN(C)CCc1cn(CCCCCCCOS(C)(=O)=O)c2c1C(=O)c1ccncc1C2=O | – | – | – | – | – | – | – | – | – | – | – | – | Unstable
CS(=O)(=O)OCCCCCCCn1ccc2c1C(=O)c1cnccc1C2=O | – | – | < 30 | < 30 | < 30 | < 30 | < 30 | < 30 | – | – | – | – | –
